Converted amounts (≈) assume the structure as drawn.
Experiments:
[1] = tested on: Fusobacterium; assay: In vitro antimicrobial activity against anaerobic bacteria fusobacterium symbiosum 1470; assay type: functional
[2] = tested on: Collinsella aerofaciens; assay: In vitro antimicrobial activity against anaerobic bacteria aerofaciens 1235; assay type: functional
[3] = tested on: Clostridioides difficile; assay: In vitro antimicrobial activity against anaerobic bacteria Clostridium difficile 2994; assay type: functional
[4] = tested on: Phocaeicola vulgatus; assay: In vitro antimicrobial activity against anaerobic bacteria bacteroides vulgatus 1211; assay type: functional
[5] = tested on: Bacteroides thetaiotaomicron; assay: In vitro antimicrobial activity against anaerobic bacteria bacteroides thetaiotaomicron 1438; assay type: functional
[6] = tested on: Prevotella melaninogenica; assay: In vitro antimicrobial activity against anaerobic bacteria bacteroides melaninogenicus 1856,; assay type: functional
[7] = tested on: Streptococcus pyogenes; assay: In vivo effective dose against experimental infections in rodent caused by Streptococcus pyogenes C203 when administered sc; assay type: functional
[8] = tested on: Anaerococcus prevotii; assay: In vitro antimicrobial activity against anaerobic bacteria peptococcus prevoti 1281; assay type: functional
[9] = tested on: Cutibacterium acnes; assay: In vitro antimicrobial activity against anaerobic bacteria propionibacterium acnes 79; assay type: functional
[10] = tested on: Clostridium septicum; assay: In vitro antimicrobial activity against anaerobic bacteria clostridium septicum 1128; assay type: functional
[11] = tested on: Haemophilus influenzae; assay: In vitro antimicrobial activity against Haemophilus influenzae.; assay type: functional
[12] = tested on: Enterococcus faecium; assay: In vitro antimicrobial activity against Streptococcus faecium X66; assay type: functional, streptococcus fae-cium
[13] = In vitro antimicrobial activity against anaerobic bacteria peptostreptococcus intermedius 1264; assay type: functional
[14] = tested on: Chlamydia trachomatis; assay: In vitro antimicrobial activity against chlamydia trachomatis.; assay type: functional
[15] = tested on: Staphylococcus aureus; assay: In vitro antimicrobial activity against Staphylococcus aureus X1; assay type: functional
[16] = tested on: Streptococcus pneumoniae; assay: In vitro antimicrobial activity against Streptococcus pneumoniae; assay type: functional
[17] = tested on: Prevotella melaninogenica; assay: In vitro antimicrobial activity against anaerobic bacteria bacteroides melaninogenicus 2736; assay type: functional
[18] = tested on: Peptoniphilus asaccharolyticus; assay: In vitro antimicrobial activity against anaerobic bacteria peptococcus asaccharolyticus 1302; assay type: functional
[19] = tested on: Bacteroides fragilis; assay: In vitro antimicrobial activity against anaerobic bacteria bacteroides fragilis 1877; assay type: functional
[20] = tested on: Peptostreptococcus anaerobius; assay: In vitro antimicrobial activity against anaerobic bacteria peptostreptococcus anaerobius 1428,; assay type: functional
[21] = tested on: Streptococcus pyogenes; assay: In vitro antimicrobial activity against Streptococcus pyogenes C203; assay type: functional
[22] = tested on: Streptococcus pyogenes; assay: In vivo effective dose against experimental infections in rodent caused by Streptococcus pyogenes C203 when administered orally; assay type: functional; conditions: po
[23] = tested on: Bacteroides fragilis; assay: In vitro antimicrobial activity against anaerobic bacteria bacteroides fragilis 111; assay type: functional
[24] = tested on: Clostridium perfringens; assay: In vitro antimicrobial activity against anaerobic bacteria clostridium perfringens 81,; assay type: functional
[25] = tested on: Staphylococcus epidermidis; assay: In vitro antimicrobial activity against Staphylococcus epidermidis EPI1; assay type: functional
[26] = tested on: Eikenella corrodens; assay: In vitro antimicrobial activity against anaerobic bacteria bacteroides corrodens 1874; assay type: functional
[27] = tested on: Bacteroides fragilis; assay: In vitro antimicrobial activity against anaerobic bacteria bacteroides fragilis 1936B,; assay type: functional
[28] = tested on: Fusobacterium necrophorum; assay: In vitro antimicrobial activity against anaerobic bacteria usobacterium necrophorum 6054A; assay type: functional
[29] = tested on: Collinsella aerofaciens; assay: In vitro antimicrobial activity against anaerobic bacteria eubacterium aerofaciens 1235; assay type: functional
[30] = tested on: Streptococcus; assay: In vitro antimicrobial activity against aerobic bacteria Streptococcus D 8043; assay type: functional
[31] = tested on: Staphylococcus aureus; assay: In vitro antimicrobial activity against aerobic bacteria Staphylococcus aureus 513E; assay type: functional
[32] = tested on: Staphylococcus epidermidis; assay: In vitro antimicrobial activity against aerobic bacteria Streptococcus epi 270; assay type: functional
[33] = tested on: Haemophilus influenzae; assay: In vitro antimicrobial activity against aerobic bacteria Haemophilus influenzae 76; assay type: functional
[34] = tested on: Streptococcus pyogenes; assay: Antimicrobial activity against Streptococcus pyogenes C203; assay type: functional
[35] = tested on: Staphylococcus epidermidis; assay: In vitro antimicrobial activity against aerobic bacteria Streptococcus epi 222; assay type: functional
[36] = tested on: Streptococcus; assay: In vitro antimicrobial activity against aerobic bacteria Streptococcus G Kruder; assay type: functional; conditions: Streptococcus; read-out: MIC
[37] = tested on: Streptococcus; assay: In vitro antimicrobial activity against aerobic bacteria Streptococcus C 24; assay type: functional
[38] = tested on: Haemophilus influenzae; assay: In vitro antimicrobial activity against aerobic bacteria Haemophilus influenzae 465; assay type: functional
[39] = tested on: Streptococcus; assay: In vitro antimicrobial activity against aerobic bacteria Streptococcus D 9960; assay type: functional
[40] = tested on: Streptococcus pyogenes; assay: Effective dose against Streptococcus pyogenes C203 when administered orally; assay type: functional; conditions: po
Procedure, shortened: (§1)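 Mouse protection test: infected mice were dosed twice, at 1 and 5 h postinfection, either subcutaneously or orally. […] The result is expressed as ED50 in mg/kg × 2.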

[41] = tested on: Streptococcus; assay: In vitro antimicrobial activity against aerobic bacteria Streptococcus B 8; assay type: functional
[42] = tested on: Peptostreptococcus anaerobius; assay: In vitro antimicrobial activity against anaerobic bacteria eubacterium peptostreptococcus anaerobius 1428,; assay type: functional
[43] = tested on: Streptococcus; assay: In vitro antimicrobial activity against aerobic bacteria Streptococcus B 5; assay type: functional
[44] = tested on: Streptococcus pyogenes; assay: Effective dose against Streptococcus pyogenes C203 when administered sc; assay type: functional; procedure, shortened: as §1
[45] = tested on: Haemophilus influenzae; assay: In vitro antimicrobial activity against aerobic bacteria Haemophilus influenzae MX366,; assay type: functional
[46] = tested on: Streptococcus pneumoniae; assay: In vitro antimicrobial activity against aerobic bacteria Streptococcus pneumoniae B1-438; assay type: functional, streptococcus pneum
[47] = tested on: Staphylococcus aureus; assay: In vitro antimicrobial activity against aerobic bacteria Staphylococcus aureus V41; assay type: functional
[48] = tested on: Streptococcus viridans; assay: In vitro antimicrobial activity against aerobic bacteria Streptococcus viridans 9943; assay type: functional
[49] = tested on: Staphylococcus aureus; assay: In vitro antimicrobial activity against aerobic bacteria Staphylococcus aureus X400; assay type: functional
[50] = tested on: Streptococcus; assay: In vitro antimicrobial activity against aerobic bacteria Streptococcus D 2041; assay type: functional
[51] = tested on: Streptococcus sanguinis; assay: In vitro antimicrobial activity against aerobic bacteria Streptococcus sanguis MX132; assay type: functional
[52] = tested on: Staphylococcus aureus; assay: In vitro antimicrobial activity against aerobic bacteria Staphylococcus aureus V140,; assay type: functional
[53] = tested on: Staphylococcus aureus; assay: In vitro antimicrobial activity against aerobic bacteria Staphylococcus aureus V135; assay type: functional
[54] = tested on: Haemophilus parainfluenzae; assay: In vitro antimicrobial activity against aerobic bacteria Haemophilus parainfluenzae 9796; assay type: functional

## CC[C@H]1OC(=O)C[C@@H](O)[C@H](C)[C@@H](O[C@@H]2O[C@H](C)[C@@H](O[C@H]3C[C@@](C)(O)[C@@H](O)[C@H](C)O3)[C@H](N(C)C)[C@H]2O)[C@@H](CCO)C[C@@H](C)C(=O)/C=C/C(C)=C/[C@@H]1CO[C@@H]1O[C@H](C)[C@@H](O)[C@@H](OC)[C@H]1OC [RELOMYCIN]
[1]
  MIC: 4 µg/mL (≈ 4.36 µM)
[2]
  MIC: 1 µg/mL (≈ 1.09 µM)
[3]
  MIC: 1 µg/mL (≈ 1.09 µM)
[4]
  MIC: > 8 µg/mL
[5]
  MIC: 4 µg/mL (≈ 4.36 µM)
[6]
  MIC: 4 µg/mL (≈ 4.36 µM)
[7]
  ED50: 15.4 mg/kg
[8]
  MIC: > 8 µg/mL
[9]
  MIC: 8 µg/mL (≈ 8.71 µM)
[10]
  MIC: 8 µg/mL (≈ 8.71 µM)
[11]
  MIC: > 128 µg/mL
[12]
  MIC: 64 µg/mL (≈ 69.7 µM)
[13]
  MIC: > 8 µg/mL
[14]
  MIC: > 1 µg/mL
[15]
  MIC: 4 µg/mL (≈ 4.36 µM)
[16]
  MIC: 32 µg/mL (≈ 34.9 µM)
[17]
  MIC: 8 µg/mL (≈ 8.71 µM)
[18]
  MIC: 1 µg/mL (≈ 1.09 µM)
[19]
  MIC: > 8 µg/mL
[20]
  MIC: > 8 µg/mL
[21]
  MIC: 2 µg/mL (≈ 2.18 µM)
[22]
  ED50: > 100 mg/kg
[23]
  MIC: 4 µg/mL (≈ 4.36 µM)
[24]
  MIC: > 8 µg/mL
[25]
  MIC: 4 µg/mL (≈ 4.36 µM)
[26]
  MIC: > 8 µg/mL
[27]
  MIC: 8 µg/mL (≈ 8.71 µM)
[28]
  MIC: 1 µg/mL (≈ 1.09 µM)

## CC[C@H]1OC(=O)C[C@@H](O)[C@H](C)[C@@H](O[C@@H]2O[C@H](C)[C@@H](O)[C@H](N(C)C)[C@H]2O)[C@@H](CC=O)C[C@@H](C)C(=O)/C=C/C(C)=C/[C@@H]1CO
[29]
  MIC: < 0.5 µg/mL
[30]
  MIC: 0.5 µg/mL (≈ 0.836 µM)
[31]
  MIC: 1 µg/mL (≈ 1.67 µM)
[32]
  MIC: > 128 µg/mL
[1]
  MIC: < 0.005 µg/mL
[33]
  MIC: 2 µg/mL (≈ 3.35 µM)
[34]
  MIC: 0.25 µg/mL (≈ 0.418 µM)
[35]
  MIC: 0.25 µg/mL (≈ 0.418 µM)
[3]
  MIC: 4 µg/mL (≈ 6.69 µM)
[36]
  MIC: 0.25 µg/mL (≈ 0.418 µM)
[4]
  MIC: 32 µg/mL (≈ 53.5 µM)
[37]
  MIC: 0.5 µg/mL (≈ 0.836 µM)
[5]
  MIC: 128 µg/mL (≈ 214 µM)
[6]
  MIC: 8 µg/mL (≈ 13.4 µM)
[7]
  ED50: 3.9 mg/kg
[38]
  MIC: 4 µg/mL (≈ 6.69 µM)
[39]
  MIC: 1 µg/mL (≈ 1.67 µM)
[8]
  MIC: 16 µg/mL (≈ 26.8 µM)
[40]
  ED50: 3.3 mg/kg
[41]
  MIC: 0.5 µg/mL (≈ 0.836 µM)
[9]
  MIC: 8 µg/mL (≈ 13.4 µM)
[10]
  MIC: 4 µg/mL (≈ 6.69 µM)
[11]
  MIC: 2 µg/mL (≈ 3.35 µM)
[12]
  MIC: 1 µg/mL (≈ 1.67 µM)
[42]
  MIC: 32 µg/mL (≈ 53.5 µM)
[13]
  MIC: 1 µg/mL (≈ 1.67 µM)
[14]
  MIC: 0.5 µg/mL (≈ 0.836 µM)
[43]
  MIC: 1 µg/mL (≈ 1.67 µM)
[15]
  MIC: 1 µg/mL (≈ 1.67 µM)
[16]
  MIC: 0.25 µg/mL (≈ 0.418 µM)
[44]
  ED50: 97 mg/kg
[45]
  MIC: 2 µg/mL (≈ 3.35 µM)
[17]
  MIC: 8 µg/mL (≈ 13.4 µM)
[18]
  MIC: 2 µg/mL (≈ 3.35 µM)
[19]
  MIC: 64 µg/mL (≈ 107 µM)
[46]
  MIC: > 128 µg/mL
[47]
  MIC: 2 µg/mL (≈ 3.35 µM)
[21]
  MIC: 0.25 µg/mL (≈ 0.418 µM)
[22]
  ED50: 102 mg/kg
[23]
  MIC: 32 µg/mL (≈ 53.5 µM)
[24]
  MIC: < 0.5 µg/mL
[25]
  MIC: 1 µg/mL (≈ 1.67 µM)
[48]
  MIC: > 128 µg/mL
[49]
  MIC: 2 µg/mL (≈ 3.35 µM)
[50]
  MIC: 0.5 µg/mL (≈ 0.836 µM)
[51]
  MIC: 0.25 µg/mL (≈ 0.418 µM)
[26]
  MIC: 32 µg/mL (≈ 53.5 µM)
[27]
  MIC: 32 µg/mL (≈ 53.5 µM)
[52]
  MIC: 1 µg/mL (≈ 1.67 µM)
[28]
  MIC: < 0.5 µg/mL
[53]
  MIC: 1 µg/mL (≈ 1.67 µM)
[54]
  MIC: 4 µg/mL (≈ 6.69 µM)

From ChEMBL document CHEMBL1124186, “Synthesis and evaluation of tylosin-related macrolides modified at the aldehyde function: a new series of orally effective antibiotics” (1988)
